Measurements: ChEMBL document CHEMBL4330154, “Di- and heptavalent nicotinic analogues to interfere with α7 nicotinic acetylcholine receptors” (Bioorg Med Chem, 2019)
pIC50: −log10 of the molar value.

Tests used:
Assay type in all cases: cell-based
[1] = biological target: T1, Neuronal acetylcholine receptor subunit alpha-7 (Homo sapiens, UniProt P36544); experiment: (§1) Antagonist activity at human alpha7 nAChR expressed in Xenopus laevis oocytes assessed as inhibition of ACh-induced inward current at -60 mV holding potential preincubated for 1 min followed by ACh addition by two-microelectrode voltage clamp assay
T1 sequence (P36544 whole entry): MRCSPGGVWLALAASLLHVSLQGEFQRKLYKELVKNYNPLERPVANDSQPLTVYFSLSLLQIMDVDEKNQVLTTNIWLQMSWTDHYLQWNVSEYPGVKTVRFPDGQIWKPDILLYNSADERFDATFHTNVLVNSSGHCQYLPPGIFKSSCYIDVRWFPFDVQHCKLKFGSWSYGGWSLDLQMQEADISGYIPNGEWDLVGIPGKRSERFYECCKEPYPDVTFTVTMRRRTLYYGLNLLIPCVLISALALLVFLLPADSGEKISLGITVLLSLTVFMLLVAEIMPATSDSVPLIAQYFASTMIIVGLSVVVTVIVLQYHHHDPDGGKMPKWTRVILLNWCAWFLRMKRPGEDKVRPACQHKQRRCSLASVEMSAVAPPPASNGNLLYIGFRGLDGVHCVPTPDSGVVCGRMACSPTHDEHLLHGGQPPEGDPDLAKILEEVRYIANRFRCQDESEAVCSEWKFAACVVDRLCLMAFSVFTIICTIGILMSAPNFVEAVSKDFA
Method in brief: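 Oocytes expressing human α7 mRNA were clamped at −60 mV on an automated TEVC rig, using electrodes of 50–60 MΩ filled with 1 M KCl/1 M ammonium acetate. The bath was OR2 (88 mM NaCl, 1 mM MgCl₂, 5 mM Hepes, pH 7.6). ACh 100 μM was applied three times with 4 min washes between. Each oocyte then got a 1 min compound preincubation followed by 100 μM ACh plus the same compound concentration. IC50 came from a Hill fit of the fractional current.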

[2] = biological target: T1, Neuronal acetylcholine receptor subunit alpha-7; experiment: as §1, with “assay relative to 2-(2-(2-(2-(4-(5-(1-methylpyrrolidin-2-yl)pyridin-3-yl)-1H-1,2,3-triazol-1-yl)ethoxy)ethoxy)ethoxy)ethanol” for “assay”
[3] = biological target: T1, Neuronal acetylcholine receptor subunit alpha-7; experiment: Antagonist activity at human alpha7 nAChR expressed in Xenopus laevis oocytes assessed as inhibition of ACh-induced inward current at -60 mV holding potential preincubated for 1 min followed by ACh addition by two-microelectrode voltage clamp assay relative to cyclodextrin reference compound
Method in brief: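 Human α7 mRNA expressed in Xenopus oocytes; automated two-electrode voltage clamp at -60 mV holding, electrodes filled with 1 M KCl/1 M ammonium acetate; OR2 buffer (88 mM NaCl, 1 mM MgCl2, 5 mM Hepes, pH 7.6). Three 100 μM ACh applications spaced by 4 min washes; 1 min compound preincubation, then 100 μM ACh plus compound. IC50 from fit F = 1/[1+([X]/IC50)^nH].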

| fold change (FC) [3] | Compound | pIC50 [1] | inhibition [1] | fold change (FC) [2] |
| --- | --- | --- | --- | --- |
| – | CN1CCCC1c1cncc(-c2cn(CCOCCOCCOCCOCCOCCOCCOCCn3cc(-c4cncc(C5CCCN5C)c4)nn3)nn2)c1 (configuration not stated) | 3.21 | Dose-dependent effect | 0.16 |
| – | CN1CCCC1c1cncc(-c2cn(CCOCCOCCOCCOCCOCCOCCOCCOCCOCCOCCOCCOCCOCCOCCOCCOCCOCCOCCOCCOCCOCCOCCOCCOCCOCCOCCOCCn3cc(-c4cncc(C5CCCN5C)c4)nn3)nn2)c1 (configuration not stated) | 4.68 | Dose-dependent effect | 4.6 |
| 0.14 | CN1CCCC1c1cncc(-c2cn(C[C@H]3O[C@@H]4O[C@H]5[C@H](O)[C@@H](O)[C@@H](O[C@H]6[C@H](O)[C@@H](O)[C@@H](O[C@H]7[C@H](O)[C@@H](O)[C@@H](O[C@H]8[C@H](O)[C@@H](O)[C@@H](O[C@H]9[C@H](O)[C@@H](O)[C@@H](O[C@H]%10[C@H](O)[C@@H](O)[C@@H](O[C@H]3[C@H](O)[C@H]4O)O[C@@H]%10Cn3cc(-c4cncc(C%10CCCN%10C)c4)nn3)O[C@@H]9Cn3cc(-c4cncc(C9CCCN9C)c4)nn3)O[C@@H]8Cn3cc(-c4cncc(C8CCCN8C)c4)nn3)O[C@@H]7Cn3cc(-c4cncc(C7CCCN7C)c4)nn3)O[C@@H]6Cn3cc(-c4cncc(C6CCCN6C)c4)nn3)O[C@@H]5Cn3cc(-c4cncc(C5CCCN5C)c4)nn3)nn2)c1 (some centres not stated) | 3.71 | Dose-dependent effect | – |
| – | CN1CCCC1c1cncc(-c2cn(CCOCCOCCOCCn3cc(-c4cncc(C5CCCN5C)c4)nn3)nn2)c1 (configuration not stated) | 4.92 | Dose-dependent effect | 8.1 |
| – | CN1CCCC1c1cncc(-c2cn(CCOCCOCCOCCOCCOCCOCCOCCOCCOCCOCCOCCOCCOCCOCCOCCOCCOCCOCCOCCn3cc(-c4cncc(C5CCCN5C)c4)nn3)nn2)c1 (configuration not stated) | 3.80 | Dose-dependent effect | 0.61 |
| – | CN1CCCC1c1cncc(-c2cn(CCOCCOCCOCCO)nn2)c1 (configuration not stated) | 3.71 | Dose-dependent effect | – |
| – | CN1CCCC1c1cncc(-c2cn(C[C@H]3O[C@@H]4O[C@H]5[C@H](O)[C@@H](O)[C@@H](O[C@H]6[C@H](O)[C@@H](O)[C@@H](O[C@H]7[C@H](O)[C@@H](O)[C@@H](O[C@H]8[C@H](O)[C@@H](O)[C@@H](O[C@H]9[C@H](O)[C@@H](O)[C@@H](O[C@H]%10[C@H](O)[C@@H](O)[C@@H](O[C@H]3[C@H](O)[C@H]4O)O[C@@H]%10CO)O[C@@H]9CO)O[C@@H]8CO)O[C@@H]7CO)O[C@@H]6CO)O[C@@H]5CO)nn2)c1 (some centres not stated) | 4.25 | Dose-dependent effect | – |
| – | CN1CCCC1c1cncc(-c2cn(CCOCCOCCOCCOCCOCCOCCOCCOCCOCCOCCOCCn3cc(-c4cncc(C5CCCN5C)c4)nn3)nn2)c1 (configuration not stated) | 3.52 | Dose-dependent effect | 0.32 |
